The subject of data set [1] is APOL1 G2mc mice. As to the kind of experiment: Prophylactic IFNγ-induced proteinuria model in APOL1 G2 multicopy mice. Conditions: 30 mg/kg bid. In kind it is in vivo, mouse.
Data set [2] has as its target T1, APOL1 G2 (Homo sapiens, UniProt O14791, DEL388-389/M228I/R255K).
T1 sequence (O14791 with tags, fused parts or gaps M228I/R255K/DEL388-389): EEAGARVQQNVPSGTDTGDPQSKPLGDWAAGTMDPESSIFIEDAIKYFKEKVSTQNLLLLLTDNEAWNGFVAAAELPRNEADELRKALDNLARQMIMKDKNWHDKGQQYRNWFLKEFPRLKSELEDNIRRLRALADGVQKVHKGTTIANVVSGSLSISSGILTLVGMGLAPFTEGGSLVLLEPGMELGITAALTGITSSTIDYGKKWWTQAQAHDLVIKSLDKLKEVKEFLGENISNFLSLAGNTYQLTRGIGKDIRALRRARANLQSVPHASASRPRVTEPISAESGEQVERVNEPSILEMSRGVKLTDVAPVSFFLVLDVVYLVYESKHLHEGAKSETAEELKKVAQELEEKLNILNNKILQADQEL
Kind of data set: Thallium flux assay, tet-inducible HEK293 APOL1 G2. It is filed as cell-based.

A further data set can be described thus: Rat pharmacokinetics. The following applies: in vivo; for bioavailability: po.
A further data set can be described thus: Human Clint. Conditions: hepatocytes. In kind it is in vitro ADME.
The target of data set [3] is T2, APOL1 G1 (Homo sapiens, UniProt O14791, I384M/M228I/R255K/S342G).
T2 sequence (O14791 28-398 M228I/R255K/S342G/I384M): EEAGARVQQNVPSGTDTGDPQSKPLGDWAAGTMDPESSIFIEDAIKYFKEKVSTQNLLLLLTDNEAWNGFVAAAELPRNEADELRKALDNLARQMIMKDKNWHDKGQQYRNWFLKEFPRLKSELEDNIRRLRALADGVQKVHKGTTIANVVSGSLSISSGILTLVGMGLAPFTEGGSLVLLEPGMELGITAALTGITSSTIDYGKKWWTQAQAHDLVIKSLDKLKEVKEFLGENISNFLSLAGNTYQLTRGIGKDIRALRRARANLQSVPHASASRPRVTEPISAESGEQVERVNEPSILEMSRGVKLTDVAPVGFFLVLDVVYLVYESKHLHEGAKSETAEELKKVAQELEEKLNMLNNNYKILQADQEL
As to the kind of experiment: HEK cell rescue. In kind it is cell-based.

In data set [4] the test system is APOL1 G2sc mice. Kind of data set: Therapeutic IFNγ plasmid model in APOL1 G2 single copy mice, UACR. It is filed as in vivo, mouse. The following applies: 30 mg/kg bid from day 6, vs vehicle. The essentials: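 Homozygous APOL1 G2 single-copy transgenic mice of both sexes. Proteinuria was induced by a single hydrodynamic tail-vein injection of a CpG-free plasmid encoding murine IFNγ, 0.3 μg total in saline at 10% body weight, given over about 5–10 s. Mice were allocated by day-5 UACR to give matched group means (n = 12 vehicle, 11 treated). Serum IFNγ was measured by immunoassay on days 1, 5, 9 and 14.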

The next data set is described as follows: LogD7.4. In kind it is physicochemical. Conditions: pH 7.4.
Data set [5] deals with T2, APOL1 G1. As to the kind of experiment: Thallium flux assay, tet-inducible HEK293 APOL1 G1. It is filed as cell-based.
Data set [6] deals with APOL1 G2sc mice. Kind of data set: Kidney histopathology and nephrin immunohistochemistry. It is filed as in vivo, mouse. Conditions: IFNγ plasmid, 30 mg/kg bid. The essentials: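 FVB homozygous APOL1 G2 single-copy mice received a hydrodynamic tail-vein injection of 0.3 μg CpG-free murine IFNγ plasmid in saline (volume 10% of body weight). Groups were balanced by day-5 UACR; vehicle or test compound bid started on day 6. The left kidney was formalin-fixed and cut into 3 µm FFPE sections. Nephrin IHC used CC1 retrieval (95 °C, 64 min), antibody 1:1000 for 1 h, and DAB. AI scoring of all glomeruli in one section gave the H-score.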

Another data set in a line: Rat Clint. It is filed as in vitro ADME. Conditions: hepatocytes.
Data set [7] deals with T3, APOL1 G2 (Homo sapiens, UniProt O14791, DEL388-389/M228I/R255K, cells depend on it).
T3 sequence (O14791 with tags, fused parts or gaps M228I/R255K/DEL388-389): T1 sequence (O14791 with tags, fused parts or gaps M228I/R255K/DEL388-389)
Kind of data set: HEK cell rescue. In kind it is cell-based. Conditions: read-out: APOL1 G2 HEK Cell Rescue EC50; HEK293 APOL1 G2; replicates in brackets.

Data set [8] has as its system APOL1 G2mc mice. Conditions: 3 mg/kg tid; cited from earlier work.
Data set [9] addresses T2, APOL1 G1. As to the kind of experiment: Automated whole-cell patch clamp. It is filed as cell-based.
The target in another data set is T4, recombinant APOL1 G0 (Homo sapiens, UniProt O14791).
T4 sequence (O14791 28-398): T2 sequence (O14791 28-398 M228I/R255K/S342G/I384M) with I201M, K228R, G315S, M357I
As to the kind of experiment: Trypanosome. In kind it is cell-based. The essentials: (§1)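 T. b. brucei were grown in modified HMI-9, then plated at 120,000 parasites/well in phenol red/FBS-free medium with Serum Plus, test compound and recombinant APOL1. APOL1 was at a final level killing about 90% of parasites. After 16 h at 37 °C, alamarBlue was added for 2.5 h, read at ex/em 555/585, in duplicate, and fitted to dose–response curves. Experimental replicates: G0 n=1, G1 n=4, G2 n=1.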

Data set [10] concerns purified, recombinant APOL1. The following applies: cited from earlier work.
The conditions of data set [11]: cited from earlier work.
In data set [12] the target is T5, APOL1 G0 (Homo sapiens, UniProt O14791, M228I/R255K).
T5 sequence (O14791 28-398 M228I/R255K): T2 sequence (O14791 28-398 M228I/R255K/S342G/I384M) with G315S, M357I
Kind of data set: Automated whole-cell patch clamp. In kind it is cell-based. The essentials:
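Tet-inducible HEK293 APOL1 G0 cells, induced with 15 ng/mL tet for 16–20 h. Automated whole-cell recording used extracellular NaCl and intracellular CsF, with hole resistance 1.5–2.5 MΩ and a ramp protocol. After 5 min control recording, six test compound concentrations (100 pM–1 μM) were applied for 5 min each. Peak outward current was normalized to control and fitted to a four-parameter variable-slope curve; 8 cells.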

The target in a further data set is T6, recombinant APOL1 G1 (Homo sapiens, UniProt O14791, I384M/S342G).
T6 sequence (O14791 28-398 S342G/I384M): T2 sequence (O14791 28-398 M228I/R255K/S342G/I384M) with I201M, K228R
Kind of data set: Trypanosome. It is filed as cell-based. The essentials:
as §1

In data set [13] the target is T1, APOL1 G2. As to the kind of experiment: Automated whole-cell patch clamp. In kind it is cell-based. On the technique in general: The patch-clamp technique gives a direct electrical read-out from membranes.
In a further data set the target is T7, recombinant APOL1 G2 (Homo sapiens, UniProt O14791, DEL388-389).
T7 sequence (O14791 with tags, fused parts or gaps DEL388-389): T1 sequence (O14791 with tags, fused parts or gaps M228I/R255K/DEL388-389) with I201M, K228R
As to the kind of experiment: Trypanosome. In kind it is cell-based. The essentials:
as §1

For data set [14], the target named is T5, APOL1 G0. As to the kind of experiment: HEK cell rescue. In kind it is cell-based. The essentials: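 HEK293 tet-inducible APOL1 cells in DMEM with 2% tet-free FBS, seeded at 23,400 cells/well and induced with 50 ng/mL tet for 24 h alongside test compound. Dosing was a 10-point 3-fold series from 10 μM, in duplicate. MultiTox reagent was added for 30 min at 37 °C, reading viability (ex 400/em 486) and cytotoxicity (ex 485/em 535). The dead:live ratio was normalized to no-tet (100%) and tet-only (0%) controls before curve fitting.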

Where a chain is given by its changes, count along the chain named.

We go through three compounds from article PMC11696124 (Nature Communications, 2025).

As to `Cc1cc(F)cc2c(CCC(=O)N[C@@H]3C(=O)NC[C@H]3O)c(-c3ccc(F)cc3)[nH]c12` [Compound 3, 3-[5-fluoro-2-(4-fluorophenyl)-7-methyl-1H-indol-3-yl]-N-[(3S,4 R)-4-hydroxy-2-oxo-pyrrolidin-3-yl]propanamide], the “APOL1-mediated proteinuria, prophylactic treatment” value with APOL1 G2mc mice [1] is on record as “able to prevent APOL1-mediated proteinuria”. Further, at APOL1 G2 [2], inhibition was half-maximal at 5.4 nM (IC50). Further, in “Rat pharmacokinetics”, the distribution volume (Vd) (in general, a proportionality between amount in the body and measured concentration, not a real space) worked out at 1.4 L/kg; the clearance (in general, the rate of elimination divided by the concentration) was determined as 6 mL/min/kg; the half-life (as a rule, the time needed for the level to fall by half in the phase considered) was 4.2 h; the bioavailability (as a rule, dose-corrected exposure relative to a reference, in per cent) is 28%. In addition, the intrinsic metabolic clearance (hepatocyte CLint) (usually a measure of how fast metabolising enzymes remove a compound, apart from limits set by blood flow) in the data set “Human Clint” turned out to be 6.3 µL/min/1e6 cells. Moreover, the midpoint of the response on APOL1 G1 [3], the EC50, lay at 3.6 nM. Besides, the “Percent reduction in UACR AUC Day 6-14” value with APOL1 G2sc mice [4] is 97%. Besides, the logD – broadly, the decadic logarithm of the distribution of all forms, ionised or not, between an organic phase and buffer at a given pH – in the data set “LogD7.4” worked out at 2.7. Further, the IC50 (usually the midpoint of a concentration-inhibition curve) on APOL1 G1 [5] was determined as 4.2 nM. Also, in the data set on APOL1 G2sc mice [6], the “microscopic evaluation of kidney tissues” value is given as “no microscopic abnormalities or nephrin loss were noted” and the “nephrin H-scores versus no IFNγ control” value is “comparable”. For the same compound, the hepatocyte CLint in the data set “Rat Clint” came to 5.1 µL/min/1e6 cells. Also, the EC50 – broadly, the concentration at which the effect is half-maximal – on APOL1 G2 [7] came to 10 nM.
For `O=C(CCc1c(-c2ccc(F)cc2)[nH]c2c(F)cc(F)cc12)N[C@@H]1C(=O)NC[C@H]1O` [VX-147, 3-[5,7-difluoro-2-(4-fluorophenyl)-1H-indol-3-yl]-N-[(3S,4 R)-4-hydroxy-2-oxo-pyrrolidin-3-yl] propanamide], the IC50 on APOL1 G2 [2] amounted to 1.2 nM; on APOL1 G1 [9], 1.3 nM; on APOL1 G0 [12], 2.3 nM; against APOL1 G1 [5], 2 nM; at APOL1 G2 [13], 1.1 nM. Also, in the data set on APOL1 G2mc mice [8], the “APOL1-dependent proteinuria, prophylactic treatment” value is on record as “reduced APOL1-dependent proteinuria”. Besides, the concentration giving a half-maximal response (EC50) on recombinant APOL1 G0 came out at 2 nM; at APOL1 G1 [3], 2 nM; at recombinant APOL1 G1, 2.1 nM; at recombinant APOL1 G2 it was 1.2 nM; at APOL1 G0 [14], 4.3 nM; on APOL1 G2 [7], 2.2 nM. In addition, the Vd in the data set “Rat pharmacokinetics” worked out at 0.9 L/kg. Further, the clearance in “Rat pharmacokinetics” turned out to be 4.8 mL/min/kg. In the data set “Rat pharmacokinetics”, this compound showed a half-life of 2.5 h. The compound also had a bioavailability in “Rat pharmacokinetics” of 57%. The “binding to purified, recombinant APOL1” value in data set [10] was “bind directly”. Further, the intrinsic metabolic clearance (hepatocyte CLint) in “Human Clint” is less than 2.5 µL/min/1e6 cells; in “Rat Clint” it was 4.7 µL/min/1e6 cells. For the same compound, in data set [11] (13-week clinical trial, patients with two APOL1 risk alleles and proteinuric non-diabetic kidney disease), the reduction in proteinuria is given as 47.6%. In addition, the glomerular filtration rate entry in data set [11] (13-week study in 16 individuals) is “stable”. Moreover, the logD in “LogD7.4” was determined as 2.7.
For the compound `Cc1cc(F)cc2c(CCC(=O)N[C@H]3CCNC3=O)c(-c3ccc(F)cc3)[nH]c12` [Compound 2, 3-[5-fluoro-2-(4-fluorophenyl)-7-methyl-1H-indol-3-yl]-N-[(3S)-2-oxopyrrolidin-3-yl]propanamide], in the data set “Rat pharmacokinetics”, the Vd was 2.1 L/kg, the clearance was 15 mL/min/kg, the half-life is 4.1 h and the bioavailability came out at 34%. Also, in the data set “Human Clint”, the hepatocyte CLint was determined as 15.4 µL/min/1e6 cells. Also, the concentration for a half-maximal effect (EC50) on APOL1 G1 [3] is 37 nM. The compound further came in with a log distribution coefficient (logD) in the data set “LogD7.4” of 2.8. On APOL1 G1 [5], it took 40 nM to reach half-maximal inhibition (IC50). This compound returned an intrinsic metabolic clearance (hepatocyte CLint) in the data set “Rat Clint” of 8.2 µL/min/1e6 cells.
